The source of these data is ChEMBL document CHEMBL2331196, “Solvent Selection for Insoluble Ligands, a Challenge for Biological Assay Development: A TNF-α/SPD304 Study” (ACS Med Chem Lett, 2013).

Holding throughout (type): physicochemical
Series [1] is described as follows: Solubility of the compound in 10 % DMSO by UV/visible spectroscopy. The procedure, abridged:
(§1)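 The compound was diluted from a 10 mM aqueous stock of its HCl salt into 10 mM citrate-phosphate buffer, pH 6.5, containing the organic solvent at the stated % (v/v). Samples were centrifuged, and soluble material was read by UV absorbance at 252 nm. The pellet was resuspended in pure solvent and read as a check. Values are the mean of four independent measurements.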

A short description of series [2]: Solubility of the compound in 5 % PEG3350 by UV/visible spectroscopy. An outline of the steps: as §1
The nature of series [3]: Solubility of the compound in 10 % DMF by UV/visible spectroscopy. The procedure, abridged:
as §1

Series [4] in a line: Solubility of the compound in 5 % PEG5000 by UV/visible spectroscopy. The procedure, abridged:
as §1

Series [5] is described as follows: Solubility of the compound in 10 % PEG3350 by UV/visible spectroscopy. The procedure, abridged: as §1
A short description of series [6]: Solubility of the compound in 5 % DMSO by UV/visible spectroscopy. The procedure, abridged: as §1
Series [7] is described as follows: Solubility of the compound in 2.5 % PEG5000 by UV/visible spectroscopy. An outline of the steps: as §1
Series [8] in a line: Solubility of the compound in 10 % glycerol by UV/visible spectroscopy. An outline of the steps: as §1
Series [9] can be described thus: Solubility of the compound in citrate-phosphate buffer at pH 6.5. The procedure, abridged: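 The compound was diluted from a 10 mM aqueous stock (pH about 1) into 10 mM citrate-phosphate buffer, pH 6.5, with no organic cosolvent. After centrifugation, soluble material was quantified by UV absorbance at 252 nm. The resuspended precipitate was also measured. Values are the mean of four independent measurements.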

Series [10] is described as follows: Solubility of the compound in 5 % DMF by UV/visible spectroscopy. The procedure, abridged: as §1
Series [11] can be described thus: Solubility of the compound in 10 % MeOH by UV/visible spectroscopy. An outline of the steps:
as §1

Series [12] in a line: Solubility of the compound in 5 % MeOH by UV/visible spectroscopy. The procedure, abridged: as §1
A short description of series [13]: Solubility of the compound in 2.5 % DMSO by UV/visible spectroscopy. The procedure, abridged: as §1
Series [14] in a line: Solubility of the compound in 5 % glycerol by UV/visible spectroscopy. An outline of the steps:
as §1

Series [15] can be described thus: Solubility of the compound in 2.5 % DMF by UV/visible spectroscopy. The procedure, abridged:
as §1

A short description of series [16]: Solubility of the compound in 10 % PEG5000 by UV/visible spectroscopy. An outline of the steps:
as §1

A short description of series [17]: Solubility of the compound in 2.5 % MeOH by UV/visible spectroscopy. The procedure, abridged:
as §1

Series [18] in a line: Solubility of the compound in 2.5 % glycerol by UV/visible spectroscopy. An outline of the steps: as §1

Converted amounts (≈) assume the structure as drawn. Where only a bound is given, the exact number is not on record here.

As for `Cc1cc2occ(CN(C)CCN(C)Cc3cn(-c4cccc(C(F)(F)F)c4)c4ccccc34)c(=O)c2cc1C`, the solubility in [1] was 79 µM (≈ 43.3 µg/mL); in [2], 84 µM (≈ 46 µg/mL); in [3], 82 µM (≈ 44.9 µg/mL); in series [4] it was 97 µM (≈ 53.1 µg/mL); in [5], 96 µM (≈ 52.6 µg/mL); in series [6], 52 µM (≈ 28.5 µg/mL). The solubility in series [7] is 90 µM (≈ 49.3 µg/mL); in [8] it was 28 µM (≈ 15.3 µg/mL); in [9] it was 10 µM (≈ 5.48 µg/mL); in [10], 58 µM (≈ 31.8 µg/mL); in [11], 83 µM (≈ 45.5 µg/mL); in series [12], 58 µM (≈ 31.8 µg/mL). Also, the solubility in [13] was 33 µM (≈ 18.1 µg/mL); in series [14], 19 µM (≈ 10.4 µg/mL); in series [15] it was 35 µM (≈ 19.2 µg/mL); in [16] it was over 100 µM; in [17], 37 µM (≈ 20.3 µg/mL); in series [18], 15 µM (≈ 8.21 µg/mL).
